# Screening data as filed in PubChem BioAssay.
# A selection: hits, their analogues and other compounds. The true share with any hit is near 4.7%.
# MrgX1 antag – antagonists of human MrgX1 receptor; Q96LB2; MRGX1-HEK293 calcium flux, Fluo-4, BAM8-22 antagonism; active compounds read low; B-score at 10 µM; 310,000 tested, 1.3% active; AID 588676;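 active means calcium-response B-score plate-corrected more than 3 library SD below zero, starting fluorescence within 5 deviations, no agonist response on first addition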;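 further: peak minus trough fluorescence over baseline after final BAM8-22 challenge near maximal dose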
# Target sequence (Q96LB2 whole entry, looked up): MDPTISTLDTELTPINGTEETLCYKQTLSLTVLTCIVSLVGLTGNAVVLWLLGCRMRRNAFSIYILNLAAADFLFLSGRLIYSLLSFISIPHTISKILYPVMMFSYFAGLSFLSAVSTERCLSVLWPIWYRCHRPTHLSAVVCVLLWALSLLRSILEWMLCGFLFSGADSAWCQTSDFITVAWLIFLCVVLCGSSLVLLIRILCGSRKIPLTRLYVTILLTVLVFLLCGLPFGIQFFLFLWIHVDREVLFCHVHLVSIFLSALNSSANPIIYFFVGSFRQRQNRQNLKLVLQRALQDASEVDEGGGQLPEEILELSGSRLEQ
# KCC2 mod – modulates chloride dependent transport by human KCC2 | 190,000 tested, 2.2% active | B-score of Tl+ flux slope (higher = more flux/activation; lower = inhibition) at 10 µM | KCC2 cells, thallium flux FluoZin-2 fluorescence | Q9H2X9;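 active means thallium flux slope and its plate-corrected score both differing from the plate sample mean at a set confidence after two filtering rounds, in either direction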;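 further: slope of fluorescence scaled to starting intensity during 10 to 20 s after thallium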
# MrgX1 ag – human MrgX1 receptor agonism, primary screen; MrgX1-HEK293 cells, Fluo-4 calcium fluorescence, agonist mode; active compounds read high; Q96LB2; B-score at 10 µM; 310,000 tested, 0.44% active;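 active means calcium response B-score plate-corrected fluorescence ratio at least 3 library SD, with starting fluorescence B-score inside 5 SD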
#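 Material: HEK293 cells stably expressing human MrgX1 receptor | Quantity: 15,000 cells per well | Times: Cells plated overnight, dye loaded 0.5 h 37 °C, 0.5 h room temperature | Measured by: Kinetic Fluo-4 NW fluorescence of intracellular calcium | Control set: Positive and negative controls per plate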
# MrgX1 PAM – human MrgX1 positive allosteric modulation, primary screen; Q96LB2; MrgX1-HEK293, Fluo-4 calcium flux, FDSS; active compounds read high; B-score at 10 µM; 310,000 tested, 0.63% active;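 active means plate-corrected calcium response at least 3 library SD above typical, normal starting fluorescence, not activating the receptor alone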;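 further: compound read alongside a low EC10 to EC30 dose of BAM8-22 agonist; peak minus trough fluorescence over baseline measured at the second addition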
# RGS4 pot – RGS4 potentiation or activation. B-score at 10 µM. HEK293 M3R/inducible RGS4, carbachol calcium flux Fluo4; active compounds read low. 310,000 tested, 0.92% active;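 active means B-score of the integrated calcium signal more than 4 SD below the library mean, with starting fluorescence not abnormally high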;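 further: negative B-score means reduced calcium response which marks RGS4 activation or potentiation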
#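 Test system: HEK293 cells with stable M3R and inducible RGS4; also added: carbachol at ECmax as muscarinic agonist stimulus; schedule: dye loading 30 min 37 °C, buffer rest 30 min RT; technique: kinetic calcium fluorescence imaging with Fluo4-AM dye, 2 µM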
# RGS4 block – human RGS4 inhibition; B-score at 10 µM; 310,000 tested, 0.45% active; AID 463165; HEK293 M3R/RGS4 inducible, Fluo-4 calcium flux; active compounds read high; triggered by carbachol at its EC20; P49798;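 active means B-score, a plate-corrected calcium signal, over three deviations above library mean, with baseline fluorescence within five deviations of library mean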;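 further: RGS4 expression induced by doxycycline in cells with stable M3 receptor; B-score is computed from the integrated fluorescence ratio over baseline after carbachol; higher B-score means a larger calcium signal and so more RGS4 inhibition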
# Target sequence (P49798 whole entry, looked up): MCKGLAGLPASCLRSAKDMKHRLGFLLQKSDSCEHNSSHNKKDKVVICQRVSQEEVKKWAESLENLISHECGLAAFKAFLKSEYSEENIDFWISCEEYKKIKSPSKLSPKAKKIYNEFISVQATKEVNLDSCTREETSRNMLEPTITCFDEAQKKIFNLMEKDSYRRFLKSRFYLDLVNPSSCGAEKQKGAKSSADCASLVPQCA
# Active calls of the source: *; i = inactive; · = no result shown.
SMILES,MrgX1 antag,KCC2 mod,MrgX1 ag,MrgX1 PAM,RGS4 pot,RGS4 block
CC(C)C(=O)NC(=S)Nc1ccc(S(=O)(=O)N(C)Cc2ccccc2)cc1,i,-1.6,i,i,-7*,i
COc1ccc(Cl)cc1NC(=O)C/C(C)=N/NC(=O)C(=O)NCc1ccccc1,i,·,i,i,i,i
COCC1CCCCN1C(=O)c1ccc2nc(Cc3ccc(OC)c(OC)c3)oc2c1 (centres undefined),i,·,i,i,i,i
COc1ccc(C2C(C(N)=O)=C(C)Nc3nc(-c4cccc(Cl)c4)nn32)cc1OC (centres undefined),i,0.86,i,i,i,i
N/C(=N\OC(=O)c1ccc(Cl)cc1)c1[nH]ncc1Br,i,0.8,i,i,i,i
Cc1noc(C)c1COC(=O)c1cccc(S(=O)(=O)N2c3ccccc3CC2C)c1 (centres undefined),i,-0.72,i,i,-7.4*,i
COc1ccc(-c2ccc(C3C(C#N)=C(N)Oc4n[nH]c(C)c43)o2)cc1 (centres undefined),i,-0.096,55*,i,i,i
CCCC1=NN2C(=N)/C(=C\c3ccc(OCCOc4ccc(NC(C)=O)cc4)c(OC)c3)C(=O)N=C2S1,i,·,i,15*,i,i
CC(=O)NC(=S)Nc1ccc(S(=O)(=O)N(C)Cc2ccccc2)cc1,i,-0.46,i,i,i,i
O=C(N/N=C/c1c(O)ccc2ccccc12)c1cccnc1,-7.6*,·,i,i,i,i
CCCN(CC(=O)Nc1ccccc1C)C(=O)C1CCN(S(=O)(=O)c2ccccc2C(F)(F)F)CC1,i,·,i,i,i,i
Cc1cc(O)c(S(=O)(=O)c2ccccc2)c(C)c1NS(=O)(=O)c1ccccc1,i,·,i,i,i,i
COc1ccc(SCCCn2c(=O)c3c(ncn3C)n(C)c2=O)cc1,i,·,i,i,i,i
O=C(CSc1nnc(CNc2ccc(F)cc2)n1Cc1ccccc1)NCc1ccccc1,-6.4*,0.45,i,i,i,i
CCn1ccnc1CN1CCc2c([nH]c3ccccc23)C1C1CCCCC1 (centres undefined),i,·,i,i,-7.6*,i
Cn1c(=O)c(=O)n(C)c2cc(N3CCOCC3)c(NS(=O)(=O)c3ccc([N+](=O)[O-])cc3)cc21,i,·,i,14*,i,i
COc1ccccc1C(C#N)N1N=C(C)CC1c1ccccc1 (centres undefined),i,·,28*,i,i,i
Cn1cc(CNC(=O)c2cc(COc3ccc4c(c3)CCCC4)on2)cn1,i,·,i,i,i,i
CNC[C@H](Cc1ccccc1)NC[C@@H](Cc1cccc2ccccc12)NCCc1ccc(C)cc1,i,·,i,i,-8.2*,i
O=c1c2ccc([N+](=O)[O-])cc2ncn1CCOc1ccc(Cl)cc1,i,-1.8,i,i,-8.2*,i
CCCN(CCC)S(=O)(=O)c1ccc(C(=O)OCCN2C(=O)c3cccc4c(N5CCOCC5)ccc(c34)C2=O)cc1,i,i,i,i,-8.7*,i
COc1ccc(C)cc1NC(=O)CSc1nnc2ccc(-c3cccnc3)nn12,i,·,i,i,i,i
Cc1cccc(NC(=S)NC(=O)c2cc(-c3ccccc3)nc3ccccc23)c1,i,8.5*,i,i,i,i
CCc1ccccc1NC1c2ccccc2C(=O)N1Cc1ccco1 (centres undefined),i,0.011,i,i,i,i
CCc1ccc(NC(=S)NC2CC3CCCC(C2)N3Cc2ccccc2)cc1 (centres undefined),i,1.7,i,i,-8.7*,i
SMILES,MrgX1 antag,KCC2 mod,MrgX1 ag,MrgX1 PAM,RGS4 pot,RGS4 block
CC(=O)NCC(=O)N(c1c(C)n(C)n(-c2ccccc2)c1=O)C1(C(=O)NC2CCCC2)CCCCC1,i,0.83,i,15*,i,i
C#CCOCCOCCOCCNc1nc(N2CCN(C(=O)CCCCCCCCCCNC(=O)[C@H](CCCCN)n3cc(C[C@@H](C)CC)nn3)CC2)nc(N2CCN(C(=O)CCCCCCCCCCNC(=O)[C@@H]([C@H](C)O)n3cc(C)nn3)CC2)n1,i,·,i,6.9*,·,·
Cc1cc(C)c(C(=O)C(C)OC(=O)C2=COCCO2)cc1C (centres undefined),i,·,i,7.6*,i,i
Cc1cccc(NC(=O)CSc2nnc(CNC(=O)c3ccco3)o2)c1,i,·,i,i,i,i
C=CCN(C(=O)c1csnn1)C(C(=O)NC1CCCC1)c1ccc(OC)cc1 (centres undefined),i,·,i,i,i,i
Cc1occc1-c1nnc(SCC(=O)N2CCOCC2)n1CCc1ccccc1,i,-0.13,i,i,-7.3*,i
Cc1cc(OCc2cc(C(=O)N3CCC(Oc4cccnc4)CC3)no2)cc(C)c1Cl,i,·,i,i,-7*,i
Cc1cc(C)c2cc3c(N)c(C(=O)N4CCc5ccccc5C4)sc3nc2c1,-8.5*,·,i,i,-8*,i
O=C(NCC(c1ccco1)N1CCCC1)c1ccccc1Sc1ccc(C(F)(F)F)cc1[N+](=O)[O-] (centres undefined),i,·,i,i,-9*,i
O=C1N=C(N2C=CC(=C3C=CNC=C3)C=C2)/C(=C/N=NC(=O)c2ccccc2O)S1,i,·,i,i,i,i
CCc1c(C)c(C#N)c2nc3ccccc3n2c1NCc1ccco1,i,-3.8*,i,i,i,i
COC(=O)CCC(=O)OC1(C)C(=O)C=C2C=C(C3CC3)N(CC3CC3)C=C2C1=O (centres undefined),i,-0.065,i,i,i,i
CS(=O)(=O)C1=NN2C(=N)/C(=C\c3ccc(OC(=O)c4ccco4)cc3)C(=O)N=C2S1,i,·,i,12*,i,i
CCOC(=O)CC(=O)c1[nH]c(C)c(C(=O)OCC)c1C,i,-0.23,i,i,i,i
O=[N+]([O-])c1ccc(N2CCOCC2)cc1NCc1ccccc1,i,·,i,i,i,i
O=C(C[C@H]1C(=O)N(CCc2ccccc2)C[C@@H]1Cc1ccccc1)Nc1ccccc1,i,·,i,i,i,i
Cc1cc(/C=C2\SC(=S)NC2=O)c(C)n1-c1ccc(O)cc1,i,-5.5*,43*,i,i,i
O=S(=O)(NCCc1csc(-c2cccnc2)n1)c1cccs1,i,0.19,i,i,i,i
O=[N+]([O-])c1cccc(S(=O)(=O)NCc2ccncc2)c1,i,·,i,i,i,i
Cc1[nH]c2ccccc2c1/C=N/Nc1ccc([N+](=O)[O-])cc1,-4.9*,-0.14,i,i,i,i
